{"source": "ChEMBL document CHEMBL4219255", "about": "“Targeting Transient Receptor Potential Vanilloid 1 (TRPV1) Channel Softly: The Discovery of Passerini Adducts as a Topical Treatment for Inflammatory Skin Disorders” (J Med Chem, 2018)", "key": {"[1]": {"molecular_target": "T1, Transient receptor potential cation channel subfamily V member 1 (Homo sapiens, UniProt Q8NER1)", "T1 sequence (Q8NER1 whole entry)": "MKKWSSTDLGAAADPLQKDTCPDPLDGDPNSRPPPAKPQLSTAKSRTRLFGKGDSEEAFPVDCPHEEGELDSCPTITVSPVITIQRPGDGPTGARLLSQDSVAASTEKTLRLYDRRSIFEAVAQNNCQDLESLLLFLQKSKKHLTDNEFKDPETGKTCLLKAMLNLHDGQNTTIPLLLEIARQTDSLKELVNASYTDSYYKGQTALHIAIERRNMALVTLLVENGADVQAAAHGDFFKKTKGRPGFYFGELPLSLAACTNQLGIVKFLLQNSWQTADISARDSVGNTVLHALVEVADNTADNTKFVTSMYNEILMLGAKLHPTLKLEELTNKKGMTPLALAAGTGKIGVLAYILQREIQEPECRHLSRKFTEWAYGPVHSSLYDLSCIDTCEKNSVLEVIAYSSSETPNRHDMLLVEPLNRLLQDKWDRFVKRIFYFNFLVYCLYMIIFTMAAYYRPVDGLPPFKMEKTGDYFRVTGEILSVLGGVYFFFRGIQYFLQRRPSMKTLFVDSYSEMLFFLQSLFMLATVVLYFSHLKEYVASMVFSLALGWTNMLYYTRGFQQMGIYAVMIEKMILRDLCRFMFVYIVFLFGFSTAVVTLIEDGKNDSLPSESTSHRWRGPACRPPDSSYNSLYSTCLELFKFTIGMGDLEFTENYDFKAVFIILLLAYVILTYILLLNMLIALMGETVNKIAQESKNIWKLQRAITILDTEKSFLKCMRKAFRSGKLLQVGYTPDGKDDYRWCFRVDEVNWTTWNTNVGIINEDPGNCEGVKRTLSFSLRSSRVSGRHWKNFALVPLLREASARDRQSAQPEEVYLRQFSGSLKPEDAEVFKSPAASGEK", "test": "Antagonist activity at TRPV1 (unknown origin) expressed in human SH-SY5Y cells assessed as inhibition of capsaicin-induced calcium increase after 25 mins by Fluo-4 NW dye-based fluorescence assay", "type": "cell-based"}, "[2]": {"molecular_target": "T1, Transient receptor potential cation channel subfamily V member 1", "test": "Antagonist activity at TRPV1 (unknown origin) expressed in human SH-SY5Y cells assessed as inhibition of capsaicin-induced calcium influx at 1 uM after 25 mins by Fluo-4 NW dye-based fluorescence assay relative to capsaicin", "type": "cell-based"}, "[3]": {"test": "Drug metabolism in human plasma assessed as residual substrate levels at 100 uM up to 20 mins by HPLC-UV analysis", "type": "ADME, cell-free", "settings": "read-out: Stability"}, "[4]": {"test": "Drug metabolism in human keratinocytes assessed as residual substrate levels at 50 uM up to 120 mins by HPLC-UV analysis", "type": "ADME, cell-based, Keratinocyte", "settings": "read-out: Stability"}, "[5]": {"test": "Drug metabolism in human fibroblast cells assessed as residual substrate levels at 50 uM up to 120 mins by HPLC-UV analysis", "type": "ADME, cell-based", "settings": "read-out: Stability"}, "Cocaine esterase (CE2)": {"molecular_target": "T2, Cocaine esterase (CE2) (Homo sapiens, UniProt O00748)", "T2 sequence (O00748 whole entry)": "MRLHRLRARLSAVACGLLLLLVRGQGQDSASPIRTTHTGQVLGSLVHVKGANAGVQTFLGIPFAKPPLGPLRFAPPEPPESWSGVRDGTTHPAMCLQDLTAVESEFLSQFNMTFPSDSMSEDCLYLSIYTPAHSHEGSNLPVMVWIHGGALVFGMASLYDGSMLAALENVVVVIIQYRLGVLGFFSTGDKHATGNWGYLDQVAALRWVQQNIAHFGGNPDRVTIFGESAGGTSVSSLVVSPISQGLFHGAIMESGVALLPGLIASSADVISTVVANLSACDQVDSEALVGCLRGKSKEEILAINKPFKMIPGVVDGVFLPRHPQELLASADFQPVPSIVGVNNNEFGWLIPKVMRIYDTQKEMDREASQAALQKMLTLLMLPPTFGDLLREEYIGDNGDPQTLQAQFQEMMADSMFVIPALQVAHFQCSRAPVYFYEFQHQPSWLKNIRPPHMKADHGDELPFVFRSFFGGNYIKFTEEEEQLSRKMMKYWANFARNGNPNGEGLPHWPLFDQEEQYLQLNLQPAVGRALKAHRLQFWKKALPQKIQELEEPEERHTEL", "test": "Drug metabolism assessed as recombinant human CE2-mediated compound hydrolysis by measuring compound half life at 50 uM up to 30 mins by LC-UV analysis", "type": "ADME", "method_in_brief": "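Recombinant human carboxylesterase isoforms 1 and 2 were each incubated with the test ester. Hydrolysis was followed by HPLC-UV, tracking the disappearance of the substrate over incubation time relative to the initial amount. Chromatograms were also checked for peaks of the expected hydrolysis metabolites.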"}, "Mus musculus [6]": {"test_system": "Mus musculus", "test": "Analgesic activity in CFA-induced thermal hyperalgesia C57BL/6 mouse model assessed as reduction in latency time required to elicit paw withdrawal in response to radiant heat applied to the plantar surface of a hind paw at 10 to 100 ug administered as intraplantar injection treated at 24 hrs post CFA injection measured at 30 mins post dose", "type": "functional, organism-based"}, "Mus musculus [7]": {"test_system": "Mus musculus", "test": "Analgesic activity in CFA-induced thermal hyperalgesia C57BL/6 mouse model assessed as reduction in CFA-induced ipsilateral paw withdrawal latency at 1 mg/kg, iv treated at 24 hrs post CFA injection measured at 30 to 60 mins post dose", "type": "functional, organism-based"}, "[8]": {"test": "Drug metabolism in human liver microsomes assessed as sulfate conjugate formation at 50 uM in presence of UDPGA after 60 mins by LC-ESI-MS analysis", "type": "ADME, microsome", "settings": "1 h"}, "[9]": {"test": "Drug metabolism in human liver cytosol assessed as glucuronide metabolite formation at 50 uM in presence of UDPGA after 60 mins by LC-ESI-MS analysis", "type": "ADME, subcellular", "settings": "1 h"}, "[10]": {"molecular_target": "Transient receptor potential cation channel subfamily V member 1 (Rattus norvegicus) (UniProt O35433)", "sequence (O35433 whole entry)": "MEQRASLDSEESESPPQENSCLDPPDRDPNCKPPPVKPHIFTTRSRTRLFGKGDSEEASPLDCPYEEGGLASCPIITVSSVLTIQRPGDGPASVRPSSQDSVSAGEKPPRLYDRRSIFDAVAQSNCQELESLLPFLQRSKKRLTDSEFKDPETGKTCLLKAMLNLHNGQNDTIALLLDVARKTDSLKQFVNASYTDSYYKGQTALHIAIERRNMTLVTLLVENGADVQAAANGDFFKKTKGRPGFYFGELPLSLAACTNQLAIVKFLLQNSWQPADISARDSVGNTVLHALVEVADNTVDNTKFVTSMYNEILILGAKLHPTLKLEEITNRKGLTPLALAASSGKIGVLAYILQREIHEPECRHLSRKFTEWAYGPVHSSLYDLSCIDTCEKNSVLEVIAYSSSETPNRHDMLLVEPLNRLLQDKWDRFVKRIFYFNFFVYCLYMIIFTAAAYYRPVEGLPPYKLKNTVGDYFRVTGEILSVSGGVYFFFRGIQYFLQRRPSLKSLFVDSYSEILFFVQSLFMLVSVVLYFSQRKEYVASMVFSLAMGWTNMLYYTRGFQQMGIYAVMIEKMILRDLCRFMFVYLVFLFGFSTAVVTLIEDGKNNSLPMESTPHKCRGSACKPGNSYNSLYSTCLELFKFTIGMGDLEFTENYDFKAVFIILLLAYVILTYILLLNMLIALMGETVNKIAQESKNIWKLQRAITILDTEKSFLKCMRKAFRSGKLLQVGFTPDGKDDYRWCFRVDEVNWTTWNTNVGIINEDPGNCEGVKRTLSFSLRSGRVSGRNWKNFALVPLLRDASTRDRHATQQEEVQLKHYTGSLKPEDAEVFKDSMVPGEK", "test": "Modulatory activity against TRPV1 in Wistar rat neonatal dorsal root ganglia assessed as inhibition of capsaicin-evoked action potential at 10 uM by microelectrode array analysis relative to control", "method_in_brief": "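Capsaicin-evoked action potential firing recorded with test agent at 10 µM. Response expressed as the P2/P1 mean spike frequency ratio.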"}}, "note": "Active and inactive are the calls of the source. The calls are words filed in the database; no cut-off is given here.", "data": [{"molecule": "CCCCCCCCCCCC(=O)OCC(=O)NCc1cc(OC)c(O)cc1I", "values": [{"measurement": "IC50", "setting": "[1]", "value": 930, "unit": "nM"}, {"measurement": "inhibition", "setting": "[2]", "value": 59.8, "unit": "%"}, {"measurement": "remaining at 20 min, 100 µM", "setting": "[3]", "value": 82, "unit": "%"}, {"measurement": "remaining at 2 h, 50 µM", "setting": "[4]", "value": 22.6, "unit": "%"}, {"measurement": "remaining at 2 h, 50 µM", "setting": "[5]", "value": 13.3, "unit": "%"}, {"measurement": "half-life at 50 µM", "setting": "Cocaine esterase (CE2)", "value": 12.5, "unit": "min"}, {"measurement": "Activity", "setting": "Mus musculus [6]", "value": "Active"}, {"measurement": "Activity", "setting": "Mus musculus [7]", "value": "Active"}, {"measurement": "Drug metabolism", "setting": "[8]", "value": "Metabolite_Notdetected"}, {"measurement": "Drug metabolism", "setting": "[9]", "value": "Metabolite_Notdetected"}, {"measurement": "inhibition", "setting": "[10]", "value": 43, "unit": "%"}]}]}
